Laboratory results: ChEMBL document CHEMBL1938375, “Design, synthesis and biological evaluation of pyrazole derivatives as potential multi-kinase inhibitors in hepatocellular carcinoma” (Eur J Med Chem, 2012)
Calls of active or inactive are those of the source. The rule behind the calls is not given here.

Key:
[1] = target: RAC-alpha serine/threonine-protein kinase (Homo sapiens) (UniProt P31749); experiment: Inhibition of AKT in human SNU449 cells assessed as phosphorylated ERK1/2 level at 50 uM after 48 hrs by Western blotting relative to beta-actin; assay type: cell-based; conditions: SNU-449
Sequence of RAC-alpha serine/threonine-protein kinase (Homo sapiens) (P31749 whole entry): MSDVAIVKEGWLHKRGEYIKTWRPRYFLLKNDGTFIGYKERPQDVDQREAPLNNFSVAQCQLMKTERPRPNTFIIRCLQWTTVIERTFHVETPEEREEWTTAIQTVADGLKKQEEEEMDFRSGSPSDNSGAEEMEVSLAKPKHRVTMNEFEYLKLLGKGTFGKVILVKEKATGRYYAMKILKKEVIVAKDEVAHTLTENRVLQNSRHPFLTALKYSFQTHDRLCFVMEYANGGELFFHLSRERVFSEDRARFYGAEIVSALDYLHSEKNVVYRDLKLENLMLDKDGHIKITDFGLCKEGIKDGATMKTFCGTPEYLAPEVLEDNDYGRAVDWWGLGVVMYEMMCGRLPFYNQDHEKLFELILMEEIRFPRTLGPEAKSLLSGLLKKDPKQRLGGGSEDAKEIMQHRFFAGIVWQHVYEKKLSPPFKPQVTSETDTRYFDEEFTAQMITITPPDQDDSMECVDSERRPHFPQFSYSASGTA
Method in brief: (§1)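 Western blots in SNU449 cells treated at a single intermediate level for 48 and 72 h, with DMSO as control. Blots probed P-ERK1/2, P-GSK-3β (Ser-9) and P-RpS6. Band intensities were given as the ratio of phosphoprotein to β-actin.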

[2] = target: RAC-alpha serine/threonine-protein kinase (Homo sapiens) (UniProt P31749); experiment: Inhibition of AKT in human SNU449 cells assessed as phosphorylated RpS6 level at 50 uM after 48 hrs by Western blotting relative to beta-actin; assay type: cell-based; conditions: SNU-449; method in brief: as §1
[3] = target: RAC-alpha serine/threonine-protein kinase (Homo sapiens) (UniProt P31749); experiment: Inhibition of AKT in human SNU449 cells assessed as phosphorylated MDM2 level at 50 uM after 72 hrs by Western blotting relative to beta-actin; conditions: SNU-449
[4] = target: RAC-alpha serine/threonine-protein kinase (Homo sapiens) (UniProt P31749); experiment: Inhibition of AKT in human SNU449 cells assessed as phosphorylated ERK1/2 level at 50 uM after 72 hrs by Western blotting relative to beta-actin; assay type: cell-based; conditions: SNU-449; method in brief: as §1
[5] = target: RAC-alpha serine/threonine-protein kinase (Homo sapiens) (UniProt P31749); experiment: Inhibition of AKT in human SNU449 cells assessed as phosphorylated GSK3-beta level at 50 uM after 72 hrs by Western blotting relative to beta-actin; assay type: cell-based; conditions: SNU-449; method in brief: as §1
[6] = target: RAC-alpha serine/threonine-protein kinase (Homo sapiens) (UniProt P31749); experiment: Inhibition of AKT phosphorylation in human SNU449 cells at 25 uM after 48 hrs by Western blotting relative to beta-actin; assay type: cell-based; conditions: SNU-449
Method in brief: (§2)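 Western blot for P-AKT in SNU449 cells treated at 25, 50 and 100 for 48 h and 72 h, with DMSO-treated cells as control. Bands were quantified as the P-AKT to β-actin ratio.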

[7] = target: RAC-alpha serine/threonine-protein kinase (Homo sapiens) (UniProt P31749); experiment: Inhibition of AKT in human SNU449 cells assessed as phosphorylated GSK3-beta level at 50 uM after 48 hrs by Western blotting relative to beta-actin; assay type: cell-based; conditions: SNU-449; method in brief: as §1
[8] = target: RAC-alpha serine/threonine-protein kinase (Homo sapiens) (UniProt P31749); experiment: Inhibition of AKT phosphorylation in human SNU449 cells at 50 uM after 72 hrs by Western blotting relative to beta-actin; assay type: cell-based; conditions: SNU-449; method in brief: as §2
SNU-449 [9] = experiment: Cell cycle arrest in human SNU449 cells assessed as decrease in S phase at 100 uM after 48 to 72 hrs using […]propidium iodide staining by flow cytometric analysis
SNU-449 [10] = experiment: Cytotoxicity against human SNU449 cells at 50 uM after 72 hrs; assay type: functional, cell-based
Method in brief: (§3)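 Trypan blue exclusion counts on SNU449 cells grown in RPMI 1640 with 10% FBS and antibiotics. Compounds came from 10 mM DMSO stocks, diluted and tested at 50, 100 and 150 for 48 and 72 h in triplicate, with DMSO as control. Viable cells were counted in a Burker chamber. IC50 was derived from percentage viable cells relative to control.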

[11] = target: RAC-alpha serine/threonine-protein kinase (Homo sapiens) (UniProt P31749); experiment: Inhibition of AKT phosphorylation in human SNU449 cells at 25 uM after 72 hrs by Western blotting relative to beta-actin; assay type: cell-based; conditions: SNU-449; method in brief: as §2
[12] = target: RAC-alpha serine/threonine-protein kinase (Homo sapiens) (UniProt P31749); experiment: Inhibition of AKT phosphorylation in human SNU449 cells at 100 uM after 72 hrs by Western blotting relative to beta-actin; assay type: cell-based; conditions: SNU-449; method in brief: as §2
SNU-449 [13] = experiment: Up-regulation of p53 expression in human SNU449 cells at 50 uM after 72 hrs by Western blotting relative to beta-actin; assay type: functional
Method in brief: (§4)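 Western blots in SNU449 cells treated at a single intermediate level for 72 h, with DMSO as control. Blots probed cyclin D1, p21, p27 and p53. Band intensities were given as the ratio of protein to β-actin.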

SNU-449 [14] = experiment: Cytotoxicity against human SNU449 cells after 72 hrs; assay type: functional, cell-based; conditions: SNU-449, 72 h; method in brief: as §3
[15] = target: RAC-alpha serine/threonine-protein kinase (Homo sapiens) (UniProt P31749); experiment: Inhibition of AKT in human SNU449 cells assessed as total MDM2 protein level at 50 uM after 72 hrs by Western blotting relative to beta-actin; conditions: SNU-449
SNU-449 [16] = experiment: Cytotoxicity against human SNU449 cells after 48 hrs; assay type: functional, cell-based; conditions: SNU-449, 48 h; method in brief: as §3
[17] = target: RAC-alpha serine/threonine-protein kinase (Homo sapiens) (UniProt P31749); experiment: Inhibition of AKT in human SNU449 cells assessed as phosphorylated RpS6 level at 50 uM after 72 hrs by Western blotting relative to beta-actin; assay type: cell-based; conditions: SNU-449; method in brief: as §1
SNU-449 [18] = experiment: Effect on p27 expression in human SNU449 cells at 50 uM after 72 hrs by Western blotting relative to beta-actin; assay type: functional; method in brief: as §4
SNU-449 [19] = experiment: Up-regulation of p21 expression in human SNU449 cells at 50 uM after 72 hrs by Western blotting relative to beta-actin; assay type: functional; method in brief: as §4
[20] = target: RAC-alpha serine/threonine-protein kinase (Homo sapiens) (UniProt P31749); experiment: Inhibition of AKT phosphorylation in human SNU449 cells at 100 uM after 48 hrs by Western blotting relative to beta-actin; assay type: cell-based; conditions: SNU-449; method in brief: as §2
SNU-449 [21] = experiment: Cytotoxicity against human SNU449 cells at 50 uM after 48 hrs; assay type: functional, cell-based; method in brief: as §3
[22] = target: RAC-alpha serine/threonine-protein kinase (Homo sapiens) (UniProt P31749); experiment: Inhibition of AKT phosphorylation in human SNU449 cells at 50 uM after 48 hrs by Western blotting relative to beta-actin; assay type: cell-based; conditions: SNU-449; method in brief: as §2
SNU-449 [23] = experiment: Decrease of cyclin D1 level in human SNU449 cells at 50 uM after 72 hrs by Western blotting relative to beta-actin; assay type: functional; method in brief: as §4
[24] = target: RAC-alpha serine/threonine-protein kinase (Homo sapiens) (UniProt P31749); experiment: Inhibition of AKT in human SNU449 cells assessed as beta-catenin level at 50 uM after 48 hrs by Western blotting relative to beta-actin; conditions: SNU-449
SNU-449 [25] = experiment: Induction of apoptosis in human SNU449 cells at 50 to 100 uM after 72 hrs using annexin V/propidium iodide staining by flow cytometric analysis; assay type: functional, cell-based
Method in brief: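 SNU449 cells were treated at two compound levels for 72 h, with DMSO as control. Apoptosis was detected by Annexin V/propidium iodide staining and flow cytometry, following the kit instructions. Values are averages ± SD.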

[26] = target: RAC-alpha serine/threonine-protein kinase (Homo sapiens) (UniProt P31749); experiment: Inhibition of AKT in human SNU449 cells assessed as phosphorylated […] level at 50 uM after 72 hrs by Western blotting relative to beta-actin; assay type: cell-based; conditions: SNU-449
SNU-449 [27] = experiment: Cell cycle arrest in human SNU449 cells assessed as accumulation at G1 phase at 25 uM after 48 to 72 hrs using […]propidium iodide staining by flow cytometric analysis; assay type: functional, cell-based
SNU-449 [28] = experiment: Cell cycle arrest in human SNU449 cells assessed as accumulation at G1 phase at 100 uM after 48 to 72 hrs using […]propidium iodide staining by flow cytometric analysis; assay type: functional, cell-based
SNU-449 [29] = experiment: Cell cycle arrest in human SNU449 cells assessed as accumulation at G1 phase at 50 uM after 72 hrs using […]propidium iodide staining by flow cytometric analysis; assay type: functional, cell-based

Row | Structure (SMILES) | Ratio [1] | Ratio [2] | Ratio [3] | Ratio [4] | Ratio [5] | Ratio [6] | Ratio [7] | Ratio [8] | Activity (SNU-449 [9]) | Activity (SNU-449 [10]) | Ratio [11] | Ratio [12] | Ratio (SNU-449 [13]) | IC50 (SNU-449 [14]) [µM] | Ratio [15] | IC50 (SNU-449 [16]) [µM] | Ratio [17] | Ratio (SNU-449 [18]) | Ratio (SNU-449 [19]) | Ratio [20] | other results
1 | Cc1cccc(-c2cc(C(=O)Nc3ccc(N)cc3)n(-c3ccc(N)cc3)n2)c1C | 1.5 | 0.5 | 0.4 | 1.1 | 0.93 | 1.2 | 0.18 | 0.32 | Active | Active | 2.2 | 0.5 | 1.4 | < 50 | 1.3 | < 100 | 0.29 | 0.95 | 4.6 | 0.07 | Activity (SNU-449 [21]): Active; Ratio [22]: 0.26; Ratio (SNU-449 [23]): 0.39; Ratio [24]: 0.57; Activity (SNU-449 [25]): Active; Ratio [26]: 0.75; Activity (SNU-449 [27]): Active; Activity (SNU-449 [28]): Active
2 | Cc1cccc(NC(=O)c2cc(C(=O)Nc3ccc(N)cc3)n(-c3ccc(N)cc3)n2)c1C | 2 | 0.64 | 0.65 | 0.91 | 0.6 | 1.1 | 0.48 | 0.53 | Active | Active | 1.9 | 0.64 | 1.3 | 50 | 1.4 | 150 | 0.49 | 1.2 | 4.6 | 0.39 | Activity (SNU-449 [29]): Active; Activity (SNU-449 [21]): Active; Ratio [22]: 0.58; Ratio (SNU-449 [23]): 0.67; Ratio [24]: 0.41; Activity (SNU-449 [25]): Active; Ratio [26]: 0.46; Activity (SNU-449 [28]): Active
